Results on 5 compounds are retold here after publication PMC10668576 (RSC Advances, 2023).

Data set [1] can be described thus: Acute parenteral toxicity in rats. Type of data set: in vivo. The conditions noted are these: 0.5 to 50 mg per kg body weight, 14 days observation. In outline:
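Single parenteral dose of test compound dissolved in ethanol with gentle heating, given by tuberculin syringe following OECD 425 to female albino Wistar rats (190 ± 20 g), 3 per dose, at 0.5, 1, 10, 30 or 50 mg kg−1. Controls were ethanol-injected and non-injected rats. Rats were observed every 30 min for 6 h, then through 24 h and daily to 14 days. Organs were examined macroscopically and weighed on day 15.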

In data set [2] the test system is Aeromonas sobria. The experiment in a line: Disk diffusion inhibition zones. It is filed as cell-based. Particulars: 24 h. The gist of the method:
(§1)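 Test compound was dissolved in DMSO at 1000 μg mL−1 and soaked onto sterile 6 mm filter-paper discs. Discs were placed on Mueller–Hinton agar inoculated with fresh cultures suspended in sterile physiological water, then incubated at 37 °C for 24 h. DMSO discs served as negative control, with azithromycin (30 mg mL−1) as reference. Clear-zone width was read in mm with a transparent ruler.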
For orientation: A growth-free zone around the sample is the usual read-out of agar diffusion tests.

The test system of the next data set is burn wounds. The experiment in a line: Burn healing assay in rats. Type of data set: in vivo, albino Wistar female rats. Particulars: 1% cream, one application per 24 h on burn wound, n = 3.
The test system of data set [3] is Staphylococcus epidermidis. The experiment in a line: Disk diffusion inhibition zones. The conditions noted are these: 24 h. Type of data set: cell-based. In outline:
as §1

In data set [4] the test system is Aeromonas sobria. The experiment in a line: Minimum inhibitory concentration, serial dilution. Type of data set: cell-based. The gist of the method:
(§2)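 Inoculum was 10^6 cfu mL−1, incubated at 37 °C for 18–24 h. Wells were inspected for presence or absence of growth, and MIC was taken as the lowest concentration preventing growth. Each organism was tested on three separate occasions.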

In data set [5] the test system is Staphylococcus epidermidis. Description: Minimum inhibitory concentration, serial dilution. It is filed as cell-based. In outline: as §2
For data set [6], the system named is Staphylococcus aureus. The experiment in a line: Minimum inhibitory concentration, serial dilution. It is filed as cell-based. Particulars: Muller Hinton broth, 37 °C, 18 to 24 h. In outline:
as §2

Data set [7] relates to Klebsiella pneumoniae. Description: Disk diffusion inhibition zones. Type of data set: cell-based. Particulars: 24 h.
In data set [8] the test system is Escherichia coli. The experiment in a line: Disk diffusion inhibition zones. It is filed as cell-based. The conditions noted are these: 24 h. The gist of the method:
as §1

The subject of data set [9] is Bacillus cereus. The experiment in a line: Disk diffusion inhibition zones. Type of data set: cell-based. Particulars: 24 h. In outline:
as §1

Data set [10] has as its system Stenotrophomonas maltophilia. Description: Disk diffusion inhibition zones. The conditions noted are these: 24 h. It is filed as cell-based. The gist of the method: as §1
Data set [11] deals with Escherichia coli. Description: Minimum inhibitory concentration, serial dilution. It is filed as cell-based. The gist of the method: as §2
Data set [12] deals with Stenotrophomonas maltophilia. Description: Minimum inhibitory concentration, serial dilution. It is filed as cell-based. In outline:
as §2

Data set [13] deals with Staphylococcus aureus. Description: Disk diffusion inhibition zones. It is filed as cell-based. Particulars: 24 h. The gist of the method:
as §1

The test system of data set [14] is Pseudomonas aeruginosa. The experiment in a line: Disk diffusion inhibition zones. It is filed as cell-based. Particulars: 24 h. The gist of the method: as §1
The subject of data set [15] is Klebsiella pneumoniae. Description: Minimum inhibitory concentration, serial dilution. It is filed as cell-based.
Data set [16] has as its system Bacillus cereus. Description: Minimum inhibitory concentration, serial dilution. Type of data set: cell-based. The gist of the method:
as §2

Data set [17] relates to Pseudomonas aeruginosa. The experiment in a line: Minimum inhibitory concentration, serial dilution. Type of data set: cell-based. The gist of the method: as §2

The term zone of inhibition denotes the size of the clear area around the sample on an inoculated plate. A lower zone of inhibition goes with a weaker effect on the plate. In general, MIC refers to the lowest concentration that inhibits growth of the organism.

≈ marks a conversion by molar mass, not a printed value.

For the compound `O=C(Nc1ccc(S(=O)(=O)c2nccs2)cc1)c1cc(N=Nc2nccs2)ccc1O` [Compound 3c, 2-Hydroxy-5-(thiazol-2-yldiazenyl)-N-(4-(thiazol-2-ylsulfonyl)phenyl)benzamide], the Mortality entry in data set [1] is “no occurrences of mortality”. The Signs of toxicity result in data set [1] is “did not display any noteworthy signs of toxicity”. In addition, the zone of inhibition at 1000 µg/mL in the data set with Aeromonas sobria [2] stood at 10 ± 0.33 mm; in [3] it was 12 ± 0.43 mm; in the data set with Klebsiella pneumoniae [7], 12 ± 0.11 mm; in the data set on Escherichia coli [8] it was 9 ± 0.16 mm; in the data set with Bacillus cereus [9], 10 ± 0.13 mm; in [10], 9 ± 0.21 mm. For the same compound, the zone of inhibition at 1000 µg/mL in the data set with Staphylococcus aureus [13] turned out to be 16 ± 0.09 mm; in the data set on Pseudomonas aeruginosa [14] it was 9 ± 0.33 mm. In the data set on burn wounds, the “Day utilized for recovery” value was found to be 27 days. Also, the MIC with Aeromonas sobria [4] was found to be 40 µg/mL (≈ 84.8 µM); in [5], 40 µg/mL (≈ 84.8 µM); in the data set on Staphylococcus aureus [6] (Staphylococcus aureus), 10 µg/mL (≈ 21.2 µM); against Escherichia coli [11] it was 20 µg/mL (≈ 42.4 µM); in data set [12], 40 µg/mL (≈ 84.8 µM).

As to `CC[C@H]1OC(=O)[C@H](C)[C@@H](O[C@H]2C[C@@](C)(OC)[C@@H](O)[C@H](C)O2)[C@H](C)[C@@H](O[C@@H]2O[C@H](C)C[C@H](N(C)C)[C@H]2O)[C@](C)(O)C[C@@H](C)CN(C)[C@H](C)[C@@H](O)[C@]1(C)O` [azithromycin, reference compound], the zone of inhibition at 1000 µg/mL with Aeromonas sobria [2] stood at 18 ± 0.41 mm; in [3], 11 ± 0.32 mm; with Klebsiella pneumoniae [7] it was 20 ± 0.26 mm; in the data set with Escherichia coli [8], 7 ± 0.32 mm; with Bacillus cereus [9], 11 ± 0.31 mm; in data set [10], 10 ± 0.02 mm. Moreover, the zone of inhibition at 1000 µg/mL in the data set with Staphylococcus aureus [13] amounted to 15 ± 0.09 mm; with Pseudomonas aeruginosa [14] it was 7 ± 0.14 mm. Further, the MIC is 20 µg/mL (≈ 26.7 µM) in the data set on Aeromonas sobria [4]; 80 µg/mL (≈ 107 µM) in data set [5]; 20 µg/mL (≈ 26.7 µM) in the data set on Staphylococcus aureus [6]; 40 µg/mL (≈ 53.4 µM) against Staphylococcus aureus [6] (Staphylococcus aureus); 20 µg/mL (≈ 26.7 µM) against Escherichia coli [11]; 40 µg/mL (≈ 53.4 µM) in [12]. The MIC in the data set with Klebsiella pneumoniae [15] was 60 µg/mL (≈ 80.1 µM); in the data set on Bacillus cereus [16], 80 µg/mL (≈ 107 µM).

As to `O=C(O)c1cc(N=Nc2nccs2)ccc1O` [Compound 3, 2-Hydroxy-5-(thiazol-2-yldiazenyl)benzoic acid], the MIC was 80 µg/mL (≈ 321 µM) in the data set on Pseudomonas aeruginosa [17]; 20 µg/mL (≈ 80.2 µM) in the data set with Aeromonas sobria [4]; 10 µg/mL (≈ 40.1 µM) in data set [5]; 10 µg/mL (≈ 40.1 µM) in the data set with Staphylococcus aureus [6] (Staphylococcus aureus); 60 µg/mL (≈ 241 µM) in the data set with Escherichia coli [11]; 40 µg/mL (≈ 160 µM) in data set [12]. Further, the results for the MIC with Klebsiella pneumoniae [15] and in the data set on Bacillus cereus [16] were 80 µg/mL (≈ 321 µM) and 20 µg/mL (≈ 80.2 µM), respectively. In addition, the zone of inhibition at 1000 µg/mL in the data set on Aeromonas sobria [2] stood at 10 ± 0.31 mm; in [3], 14 ± 0.25 mm; with Klebsiella pneumoniae [7], 11 ± 0.31 mm; in the data set on Escherichia coli [8], 9 mm; in the data set with Bacillus cereus [9], 10 ± 0.03 mm; in data set [10] it was 8 ± 0.11 mm. The values for the zone of inhibition at 1000 µg/mL in the data set on Staphylococcus aureus [13] and in the data set with Pseudomonas aeruginosa [14] were 12 ± 0.23 mm and 10 ± 0.33 mm, respectively.

`O=C(Nc1nccs1)c1cc(N=Nc2nccs2)ccc1O` [Compound 3a, 2-Hydroxy-N-(thiazol-2-yl)-5-(thiazol-2-yldiazenyl)benzamide]: in data set [1], the Mortality result was “no occurrences of mortality”. In addition, in data set [1], the Signs of toxicity entry is given as “did not display any noteworthy signs of toxicity”. Moreover, the MIC was found to be 60 µg/mL (≈ 181 µM) against Pseudomonas aeruginosa [17]; 40 µg/mL (≈ 121 µM) against Aeromonas sobria [4]; 80 µg/mL (≈ 241 µM) in [5]; 10 µg/mL (≈ 30.2 µM) against Staphylococcus aureus [6] (Staphylococcus aureus); 80 µg/mL (≈ 241 µM) in the data set with Escherichia coli [11]; 60 µg/mL (≈ 181 µM) in data set [12]. The MIC amounted to 200 µg/mL (≈ 604 µM) with Klebsiella pneumoniae [15] and 100 µg/mL (≈ 302 µM) in the data set on Bacillus cereus [16]. For the same compound, the zone of inhibition at 1000 µg/mL is 10 ± 0.15 mm with Aeromonas sobria [2]; 18 ± 0.26 mm in data set [3]; 13 ± 0.22 mm with Klebsiella pneumoniae [7]; 9 ± 0.33 mm in the data set with Escherichia coli [8]; 10 ± 0.23 mm in the data set with Bacillus cereus [9]; 9 ± 0.28 mm in data set [10]. Also, the zone of inhibition at 1000 µg/mL stood at 13 ± 0.21 mm with Staphylococcus aureus [13] and 9 mm with Pseudomonas aeruginosa [14]. For the same compound, the “Day utilized for recovery” value in the data set on burn wounds is 26 days.

Take `O=C(Nc1nc2ccccc2s1)c1cc(N=Nc2nccs2)ccc1O` [Compound 3b, N-(Benzo[d]thiazol-2-yl)-2-hydroxy-5-(thiazol-2-yldiazenyl)benzamide]: the Mortality result in data set [1] is “no occurrences of mortality”. Moreover, the Signs of toxicity result in [1] is “did not display any noteworthy signs of toxicity”. Also, the MIC in the data set with Pseudomonas aeruginosa [17] was found to be 40 µg/mL (≈ 105 µM); against Aeromonas sobria [4], 10 µg/mL (≈ 26.2 µM); in [5], 10 µg/mL (≈ 26.2 µM); with Staphylococcus aureus [6] (Staphylococcus aureus), 20 µg/mL (≈ 52.4 µM); against Escherichia coli [11], 20 µg/mL (≈ 52.4 µM); in data set [12] it was 20 µg/mL (≈ 52.4 µM). Besides, the MIC in the data set on Klebsiella pneumoniae [15] and against Bacillus cereus [16] was 80 µg/mL (≈ 210 µM) in each case. For the same compound, the zone of inhibition at 1000 µg/mL with Aeromonas sobria [2] was 10 ± 0.28 mm; in data set [3] it was 14 ± 0.23 mm; in the data set with Klebsiella pneumoniae [7], 14 ± 0.28 mm; in the data set with Escherichia coli [8] it was 9 ± 0.14 mm; with Bacillus cereus [9], 10 ± 0.33 mm; in [10] it was 10 ± 0.04 mm. Besides, the zone of inhibition at 1000 µg/mL in the data set on Staphylococcus aureus [13] came out at 13 ± 0.58 mm; in the data set on Pseudomonas aeruginosa [14], 9 mm. In the data set on burn wounds, the “Day utilized for recovery” value is 24 days.
